Source: ChEMBL document CHEMBL3352767, “Antibacterial ilicicolinic acids C and D and ilicicolinal from Neonectria discophora SNB-CN63 isolated from a termite nest” (J Nat Prod, 2015)
Values after ≈ are worked out from the molar mass of the structure shown.

What was measured:
Trichophyton rubrum = test: Antimicrobial activity against Trichophyton rubrum SNB-TR1 after 5 days; type: functional; conditions: SNB-TR1, 120 h
Summary of the method: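 MIC against the dermatophyte T. rubrum, with itraconazole as the reference drug.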

Escherichia coli = test: Antimicrobial activity against Escherichia coli ATCC 25922 after 24 hrs; type: functional
Staphylococcus aureus = test: Antimicrobial activity against Staphylococcus aureus ATCC 29213 after 24 hrs; type: functional; conditions: ATCC 29213, 24 h
KB = test: Cytotoxicity activity against human KB cells; type: functional, cell-based
Summary of the method: (§1)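 IC50 in μM against KB (nasopharyngeal epidermoid carcinoma) and MRC5 (normal fetal lung) cells, with taxotere as the positive control.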

[1] = Cytotoxicity activity against human MDA435 cells; conditions: MDA-MB-435
MRC5 = test: Cytotoxicity activity against human MRC5 cells; type: cell-based; summary of the method: as §1
Candida albicans = test: Antimicrobial activity against Candida albicans ATCC 10231 after 24 hrs; conditions: ATCC 10231, 24 h
Aspergillus fumigatus = test: Antimicrobial activity against Aspergillus fumigatus SNB-AF1 after 24 hrs; conditions: SNB-AF1, 24 h
Candida parapsilosis = test: Antimicrobial activity against Candida parapsilosis ATCC 22019 after 24 hrs; conditions: Lodderomyces parapsilosis, ATCC 22019, 24 h
[2] = Selectivity index, ratio of IC50 for human MRC5 cells to IC50 for Aspergillus […] SNB-AF1
[3] = Selectivity index, ratio of IC50 for human MRC5 cells to IC50 for Candida albicans ATCC 10231
[4] = Selectivity index, ratio of IC50 for human MRC5 cells to IC50 for Trichophyton rubrum SNB-TR1
[5] = Selectivity index, ratio of IC50 for human MRC5 cells to IC50 for Escherichia coli ATCC 25922
[6] = Selectivity index, ratio of IC50 for human MRC5 cells to IC50 for Candida parapsilosis ATCC 22019
[7] = Selectivity index, ratio of IC50 for human MRC5 cells to IC50 for Staphylococcus aureus ATCC 29213

| Compound | MIC (Trichophyton rubrum) | MIC (Escherichia coli; ATCC 25922, 24 h) | MIC (Staphylococcus aureus) | IC50 (KB) | IC50 [1] | IC50 (MRC5) | MIC (Candida albicans) | MIC (Aspergillus fumigatus) | MIC (Candida parapsilosis) | Selectivity Index [2] | selectivity ratio [3] | Selectivity Index [4] | selectivity ratio [5] | selectivity ratio [6] | selectivity ratio [7] | MIC (Escherichia coli) |
| --- | --- | --- | --- | --- | --- | --- | --- | --- | --- | --- | --- | --- | --- | --- | --- | --- |
| CC(C)=CCC/C(C)=C/CC/C(C)=C/Cc1c(O)c(Cl)c(C)c(C(=O)O)c1O | 8 µg/mL (≈ 19.7 µM) | 1 µg/mL (≈ 2.46 µM) | 4 µg/mL (≈ 9.83 µM) | 36.6 µM | 15.1 µM | 19.7 µM | 16 µg/mL (≈ 39.3 µM) | 64 µg/mL (≈ 157 µM) | 16 µg/mL (≈ 39.3 µM) | 0.1 | 0.5 | 1 | 8 | 0.5 | 2 |  |
| Cc1onc(-c2ccccc2)c1C(=O)N[C@@H]1C(=O)N2[C@@H]1SC(C)(C)[C@@H]2C(=O)O [OXACILLIN] |  |  | 0.5 µg/mL (≈ 1.25 µM) |  |  |  |  |  |  |  |  |  |  |  |  |  |
| CC(=O)O[C@@]12CO[C@@H]1C[C@H](O)[C@@]1(C)C(=O)[C@H](O)C3=C(C)[C@@H](OC(=O)[C@H](O)[C@@H](NC(=O)OC(C)(C)C)c4ccccc4)C[C@@](O)([C@@H](OC(=O)c4ccccc4)[C@H]21)C3(C)C [DOCETAXEL] |  |  |  | 0.0002 µM |  | 0.0005 µM |  |  |  |  |  |  |  |  |  |  |
| CC(C)=CCCC(C)(O)CCC/C(C)=C/Cc1c(O)c(Cl)c(C)c(C(=O)O)c1O (configuration not stated) | 4 µg/mL (≈ 9.41 µM) | 8 µg/mL (≈ 18.8 µM) | 32 µg/mL (≈ 75.3 µM) | 28.4 µM | 4.9 µM | 13.7 µM | 32 µg/mL (≈ 75.3 µM) | 32 µg/mL (≈ 75.3 µM) | 32 µg/mL (≈ 75.3 µM) | 0.2 | 0.2 | 1.5 | 0.7 | 0.2 | 0.2 |  |
| CC(C)=CCC/C(C)=C/CCC(C)(O)C1Cc2c(O)c(C=O)c(C)c(Cl)c2O1 (configuration not stated) | 128 µg/mL (≈ 315 µM) | 64 µg/mL (≈ 157 µM) | 128 µg/mL (≈ 315 µM) | 16.5 µM | 16.4 µM | 15.1 µM | 128 µg/mL (≈ 315 µM) | > 128 µg/mL | 128 µg/mL (≈ 315 µM) |  |  |  |  |  |  |  |
| C/C(=C\Cc1c(O)c(Cl)c(C)c(C(=O)O)c1O)CC/C=C(\C)CCCC(C)(C)O | 32 µg/mL (≈ 75.3 µM) | 8 µg/mL (≈ 18.8 µM) | 32 µg/mL (≈ 75.3 µM) | 47.3 µM | 42.4 µM | 62.1 µM | 16 µg/mL (≈ 37.7 µM) | 128 µg/mL (≈ 301 µM) | 16 µg/mL (≈ 37.7 µM) | 0.2 | 1.6 | 0.8 | 3.3 | 1.6 | 0.8 |  |
| GENTAMICIN |  |  |  |  |  |  |  |  |  |  |  |  |  |  |  | 8 µg/mL |
| CCC(C)n1ncn(-c2ccc(N3CCN(c4ccc(OCC5COC(Cn6cncn6)(c6ccc(Cl)cc6Cl)O5)cc4)CC3)cc2)c1=O (configuration not stated) [ITRACONAZOLE] | 0.03 µg/mL (≈ 0.0425 µM) |  |  |  |  |  |  | 0.5 µg/mL (≈ 0.709 µM) |  |  |  |  |  |  |  |  |
| OC(Cn1cncn1)(Cn1cncn1)c1ccc(F)cc1F [FLUCONAZOLE] |  |  |  |  |  |  | 4 µg/mL (≈ 13.1 µM) |  | 4 µg/mL (≈ 13.1 µM) |  |  |  |  |  |  |  |
